Experimental findings from ChEMBL document CHEMBL2021818, “Novel desosamine-modified 14- and 15-membered macrolides without antibacterial activity” (2012) are described below.

SMILES strings stand for the structures. ≈ marks a conversion by molar mass, not a printed value.

Type in all cases: functional
Assay [1] concerns Staphylococcus aureus. In words: Antibacterial activity against Staphylococcus aureus ATCC 13709 after 24 hrs at 37 degC by CLSI protocol based microdilution method. To be noted: ATCC 13709, 24 h. The essentials:
(§1)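 Macrolide-susceptible strains, broth microdilution MIC per CLSI. Media: Mueller–Hinton broth (MHB) for S. aureus and M. catarrhalis, MHB plus 5% horse serum for streptococci, Haemophilus test medium for H. influenzae. Compounds dissolved in DMF (5 mg/mL stock) and serially twofold diluted in medium over 64 to 0.125 µg/mL. MIC read after 24 h incubation at 37 °C.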
For orientation: Broth dilution looks for growth in wells or tubes with falling amounts of substance.

Assay [2] deals with Streptococcus pneumoniae. As to the kind of experiment: Antibacterial activity against Streptococcus pneumoniae ATCC […] after 24 hrs at 37 degC by CLSI protocol based microdilution method. The essentials:
as §1

The test system of assay [3] is Streptococcus pyogenes. In words: Antibacterial activity against Streptococcus pyogenes ATCC 700294 after 24 hrs at 37 degC by CLSI protocol based microdilution method. To be noted: ATCC 700294, 24 h. Put shortly:
as §1

The subject of assay [4] is Moraxella catarrhalis. As to the kind of experiment: Antibacterial activity against Moraxella catarrhalis ATCC 23246 after 24 hrs at 37 degC by CLSI protocol based microdilution method. As to conditions: ATCC 23246, 24 h. The essentials: as §1
Assay [5] relates to Haemophilus influenzae. In words: Antibacterial activity against Haemophilus influenzae ATCC 49247 after 24 hrs at 37 degC by CLSI protocol based microdilution method. As to conditions: ATCC 49247, 24 h. Put shortly:
as §1

For the molecule `CC[C@H]1OC(=O)[C@H](C)[C@@H](O[C@H]2C[C@@](C)(OC)[C@@H](O)[C@H](C)O2)[C@H](C)[C@@H](O[C@@H]2O[C@H](C)C[C@H]3[C@H]2OC(=O)N3Cc2ccccc2)[C@](C)(OC)C[C@@H](C)C(=O)[C@H](C)[C@@H](O)[C@]1(C)O`, the MIC in assay [1], in assay [2], in assay [3], in assay [4] and in assay [5] was greater than 64 µg/mL each time.

Regarding `CC[C@H]1OC(=O)[C@H](C)[C@@H](O[C@H]2C[C@@](C)(OC)[C@@H](O)[C@H](C)O2)[C@H](C)[C@@H](O[C@@H]2O[C@H](C)C[C@@H]3NC(=O)O[C@@H]23)[C@](C)(O)C[C@@H](C)CN(C)[C@H](C)[C@@H](O)[C@]1(C)O`, the MIC in assay [1], in assay [2], in assay [3], in assay [4] and in assay [5] was greater than 64 µg/mL in each case.

Consider `CC[C@H]1OC(=O)[C@H](C)[C@@H](O[C@H]2C[C@@](C)(OC)[C@@H](O)[C@H](C)O2)[C@H](C)[C@@H](O[C@@H]2O[C@H](C)C[C@H](NC)[C@H]2O)[C@](C)(OC)C[C@@H](C)C(=O)[C@H](C)[C@@H](O)[C@]1(C)O`, for which the MIC in assay [1] is 4 µg/mL (≈ 5.45 µM); in assay [2], less than 0.25 µg/mL; in assay [3], less than 0.25 µg/mL; in assay [4], 2 µg/mL (≈ 2.73 µM); in assay [5], greater than 64 µg/mL.

Consider `CC[C@H]1OC(=O)[C@H](C)[C@@H](O[C@H]2C[C@@](C)(OC)[C@@H](O)[C@H](C)O2)[C@H](C)[C@@H](O[C@@H]2O[C@H](C)C[C@H](N(C)C)[C@H]2O)[C@](C)(OC)C[C@@H](C)C(=O)[C@H](C)[C@@H](O)[C@]1(C)O` [CLARITHROMYCIN], for which the MIC in assay [1] was 0.25 µg/mL (≈ 0.334 µM); in assay [2] it was less than 0.125 µg/mL; in assay [3] it was less than 0.125 µg/mL; in assay [4] it was less than 0.125 µg/mL; in assay [5], 8 µg/mL (≈ 10.7 µM).

Regarding `CC[C@H]1OC(=O)[C@H](C)[C@@H](O[C@H]2C[C@@](C)(OC)[C@@H](O)[C@H](C)O2)[C@H](C)[C@@H](O[C@@H]2O[C@H](C)C[C@@H]3NC(=O)O[C@@H]23)[C@](C)(OC)C[C@@H](C)C(=O)N[C@H](C)[C@@H](O)[C@]1(C)O`, the MIC in assay [1], in assay [2], in assay [3], in assay [4] and in assay [5] was greater than 64 µg/mL throughout.

Take `CCCN1C(=O)O[C@H]2[C@H](O[C@@H]3[C@@H](C)[C@H](O[C@H]4C[C@@](C)(OC)[C@@H](O)[C@H](C)O4)[C@@H](C)C(=O)O[C@H](CC)[C@@](C)(O)[C@H](O)[C@@H](C)N(C)C[C@H](C)C[C@@]3(C)O)O[C@H](C)C[C@@H]21`: the MIC in assay [1], in assay [2], in assay [3], in assay [4] and in assay [5] was greater than 64 µg/mL in each case.

On to `C=CCN1C(=O)O[C@H]2[C@H](O[C@@H]3[C@@H](C)[C@H](O[C@H]4C[C@@](C)(OC)[C@@H](O)[C@H](C)O4)[C@@H](C)C(=O)O[C@H](CC)[C@@](C)(O)[C@H](O)[C@@H](C)N(C)C[C@H](C)C[C@@]3(C)O)O[C@H](C)C[C@@H]21`, for which the MIC in assay [1], in assay [2], in assay [3], in assay [4] and in assay [5] was greater than 64 µg/mL in each case.

On to `CC[C@H]1OC(=O)[C@H](C)[C@@H](O[C@H]2C[C@@](C)(OC)[C@@H](O)[C@H](C)O2)[C@H](C)[C@@H](O[C@@H]2O[C@H](C)C[C@H](N(C)C)[C@H]2O)[C@](C)(O)C[C@@H](C)CN(C)[C@H](C)[C@@H](O)[C@]1(C)O` [AZITHROMYCIN], for which the MIC was 1 µg/mL (≈ 1.34 µM) in assay [1]; less than 0.125 µg/mL in assay [2]; less than 0.125 µg/mL in assay [3]; less than 0.125 µg/mL in assay [4]; 2 µg/mL (≈ 2.67 µM) in assay [5].

With `CC[C@H]1OC(=O)[C@H](C)[C@@H](O[C@H]2C[C@@](C)(OC)[C@@H](O)[C@H](C)O2)[C@H](C)[C@@H](O[C@@H]2O[C@H](C)C[C@H]3[C@H]2OC(=O)N3CC)[C@](C)(O)C[C@@H](C)CN(C)[C@H](C)[C@@H](O)[C@]1(C)O`, the MIC in assay [1], in assay [2], in assay [3], in assay [4] and in assay [5] was greater than 64 µg/mL each time.

For `CC[C@H]1OC(=O)[C@H](C)[C@@H](O[C@H]2C[C@@](C)(OC)[C@@H](O)[C@H](C)O2)[C@H](C)[C@@H](O[C@@H]2O[C@H](C)C[C@H](NC)[C@H]2O)[C@](C)(O)C[C@@H](C)CN(C)[C@H](C)[C@@H](O)[C@]1(C)O`, the MIC was 16 µg/mL (≈ 21.8 µM) in assay [1]; 2 µg/mL (≈ 2.72 µM) in assay [2]; 2 µg/mL (≈ 2.72 µM) in assay [3]; 2 µg/mL (≈ 2.72 µM) in assay [4]; greater than 64 µg/mL in assay [5].

Consider `CC[C@H]1OC(=O)[C@H](C)[C@@H](O[C@H]2C[C@@](C)(OC)[C@@H](O)[C@H](C)O2)[C@H](C)[C@@H](O[C@@H]2O[C@H](C)C[C@@H]3NC(=O)O[C@@H]23)[C@](C)(OC)C[C@@H](C)C(=O)[C@H](C)[C@@H](O)[C@]1(C)O`, for which the MIC in assay [1], in assay [2], in assay [3], in assay [4] and in assay [5] was greater than 64 µg/mL each time.

`CC[C@H]1OC(=O)[C@H](C)[C@@H](O[C@H]2C[C@@](C)(OC)[C@@H](O)[C@H](C)O2)[C@H](C)[C@@H](O[C@@H]2O[C@H](C)C[C@H]3[C@H]2OC(=O)N3C)[C@](C)(OC)C[C@@H](C)C(=O)[C@H](C)[C@@H](O)[C@]1(C)O`: the MIC in assay [1], in assay [2], in assay [3], in assay [4] and in assay [5] was greater than 64 µg/mL throughout.

Consider `CC[C@H]1OC(=O)[C@H](C)[C@@H](O[C@H]2C[C@@](C)(OC)[C@@H](O)[C@H](C)O2)[C@H](C)[C@@H](O[C@@H]2O[C@H](C)C[C@H]3[C@H]2OC(=O)N3CC)[C@](C)(OC)C[C@@H](C)C(=O)[C@H](C)[C@@H](O)[C@]1(C)O`, for which the MIC in assay [1], in assay [2], in assay [3], in assay [4] and in assay [5] was greater than 64 µg/mL each time.

As for `CCCN1C(=O)O[C@H]2[C@H](O[C@@H]3[C@@H](C)[C@H](O[C@H]4C[C@@](C)(OC)[C@@H](O)[C@H](C)O4)[C@@H](C)C(=O)O[C@H](CC)[C@@](C)(O)[C@H](O)[C@@H](C)C(=O)[C@H](C)C[C@@]3(C)OC)O[C@H](C)C[C@@H]21`, the MIC in assay [1], in assay [2], in assay [3], in assay [4] and in assay [5] was greater than 64 µg/mL throughout.

In the case of `CC[C@H]1OC(=O)[C@H](C)[C@@H](O[C@H]2C[C@@](C)(OC)[C@@H](O)[C@H](C)O2)[C@H](C)[C@@H](O[C@@H]2O[C@H](C)C[C@H](N)[C@H]2O)[C@](C)(OC)C[C@@H](C)C(=O)[C@H](C)[C@@H](O)[C@]1(C)O`, the MIC in assay [1] is greater than 64 µg/mL; in assay [2], 2 µg/mL (≈ 2.78 µM); in assay [3], 2 µg/mL (≈ 2.78 µM); in assay [4], 16 µg/mL (≈ 22.2 µM); in assay [5], greater than 64 µg/mL.

Regarding `CC[C@H]1OC(=O)[C@H](C)[C@@H](O[C@H]2C[C@@](C)(OC)[C@@H](O)[C@H](C)O2)[C@H](C)[C@@H](O[C@@H]2O[C@H](C)C[C@H](N(C)C)[C@H]2O)[C@](C)(OC)C[C@@H](C)C(=O)N[C@H](C)[C@@H](O)[C@]1(C)O`, the MIC in assay [1] came to 32 µg/mL (≈ 41.9 µM); in assay [2], 1 µg/mL (≈ 1.31 µM); in assay [3], 4 µg/mL (≈ 5.24 µM); in assay [4] it was 0.5 µg/mL (≈ 0.655 µM); in assay [5], 16 µg/mL (≈ 21 µM).

For `CCCN1C(=O)O[C@H]2[C@H](O[C@@H]3[C@@H](C)[C@H](O[C@H]4C[C@@](C)(OC)[C@@H](O)[C@H](C)O4)[C@@H](C)C(=O)O[C@H](CC)[C@@](C)(O)[C@H](O)[C@@H](C)NC(=O)[C@H](C)C[C@@]3(C)OC)O[C@H](C)C[C@@H]21`, the MIC in assay [1], in assay [2], in assay [3], in assay [4] and in assay [5] was greater than 64 µg/mL in each case.

On to `CCCCCCN1C(=O)O[C@H]2[C@H](O[C@@H]3[C@@H](C)[C@H](O[C@H]4C[C@@](C)(OC)[C@@H](O)[C@H](C)O4)[C@@H](C)C(=O)O[C@H](CC)[C@@](C)(O)[C@H](O)[C@@H](C)N(C)C[C@H](C)C[C@@]3(C)O)O[C@H](C)C[C@@H]21`, for which the MIC in assay [1], in assay [2], in assay [3], in assay [4] and in assay [5] was greater than 64 µg/mL throughout.

For the molecule `CC[C@H]1OC(=O)[C@H](C)[C@@H](O[C@H]2C[C@@](C)(OC)[C@@H](O)[C@H](C)O2)[C@H](C)[C@@H](O[C@@H]2O[C@H](C)C[C@H](NC)[C@H]2O)[C@](C)(OC)C[C@@H](C)C(=O)N[C@H](C)[C@@H](O)[C@]1(C)O`, the MIC in assay [1] is greater than 64 µg/mL; in assay [2], 32 µg/mL (≈ 42.7 µM); in assay [3], 64 µg/mL (≈ 85.5 µM); in assay [4] it was 16 µg/mL (≈ 21.4 µM); in assay [5], greater than 64 µg/mL.

In the case of `CC[C@H]1OC(=O)[C@H](C)[C@@H](O[C@H]2C[C@@](C)(OC)[C@@H](O)[C@H](C)O2)[C@H](C)[C@@H](O[C@@H]2O[C@H](C)C[C@H](N)[C@H]2O)[C@](C)(O)C[C@@H](C)CN(C)[C@H](C)[C@@H](O)[C@]1(C)O`, the MIC is greater than 64 µg/mL in assay [1]; 4 µg/mL (≈ 5.55 µM) in assay [2]; 32 µg/mL (≈ 44.4 µM) in assay [3]; 8 µg/mL (≈ 11.1 µM) in assay [4]; 64 µg/mL (≈ 88.8 µM) in assay [5].
